# Screening data: PubChem BioAssay, several laboratories
# MrgX1 agonist: activates human MrgX1 receptor signaling | Q96LB2 | MrgX1-HEK293 cells, Fluo-4 calcium fluorescence, agonist mode; hits give high values | B-score at 10 µM | hit rate 0.44% among 310,000 | AID 588627;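 active = calcium response B-score plate-corrected fluorescence ratio at least 3 library SD, with starting fluorescence B-score inside 5 SD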
# Target sequence (Q96LB2 whole entry, looked up): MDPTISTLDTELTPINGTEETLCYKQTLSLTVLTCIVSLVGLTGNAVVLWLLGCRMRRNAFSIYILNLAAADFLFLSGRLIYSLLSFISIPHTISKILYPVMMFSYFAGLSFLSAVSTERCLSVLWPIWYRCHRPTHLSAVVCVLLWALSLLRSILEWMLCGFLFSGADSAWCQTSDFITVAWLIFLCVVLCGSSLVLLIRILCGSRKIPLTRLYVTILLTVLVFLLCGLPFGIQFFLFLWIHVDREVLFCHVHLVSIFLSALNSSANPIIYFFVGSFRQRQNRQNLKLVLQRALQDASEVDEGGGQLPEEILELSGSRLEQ
#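 Assay system: MrgX1-expressing HEK293 cells / Amount: fifteen thousand cells per well / Doses: test compound in the initial addition of three / Timing: cells plated overnight, dye loaded 0.5 h 37 °C, 0.5 h room temperature / Technique: kinetic calcium dye fluorescence, Fluo-4 NW / Control set: positive and negative controls per plate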
# Lipid droplet: hepatic lipid droplet formation modulation. hit rate 0.4% among 240,000. inhibition, % at 6.5 µM. AML12 mouse hepatocytes, oleate lipid droplets, BODIPY imaging;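 active = lipid droplet intensity inhibited by at least 50%, with more than 500 cells counted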
#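 Material – mouse AML12 hepatocyte cell line, fixed after treatment · Compound dosing – one dose, 6.5 µM compound · Times – compound with oleate, overnight · Measured by – Image-based BODIPY and DAPI two-channel analysis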
# RGS4 block: human RGS4 inhibition | AID 463165 | B-score at 10 µM | hit rate 0.45% among 310,000 | P49798 | HEK293 M3R/RGS4 inducible, Fluo-4 calcium flux; hits give high values; triggered by carbachol at its EC20;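 active = B-score, a plate-corrected calcium signal, over three deviations above library mean, with baseline fluorescence within five deviations of library mean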;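 also: RGS4 expression induced by doxycycline in cells with stable M3 receptor; B-score is computed from the integrated fluorescence ratio over baseline after carbachol; higher B-score means a larger calcium signal and so more RGS4 inhibition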
# Target sequence (P49798 whole entry, looked up): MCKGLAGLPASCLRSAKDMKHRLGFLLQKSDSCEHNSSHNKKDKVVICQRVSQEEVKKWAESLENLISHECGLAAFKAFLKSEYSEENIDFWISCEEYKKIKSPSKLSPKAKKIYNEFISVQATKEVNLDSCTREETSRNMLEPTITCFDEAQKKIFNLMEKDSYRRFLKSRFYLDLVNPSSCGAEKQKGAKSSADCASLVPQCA
# RGS4 pot: potentiators or activators of RGS4; B-score at 10 µM; HEK293 M3R/inducible RGS4, carbachol calcium flux Fluo4; hits give low values; hit rate 0.92% among 310,000; AID 463111;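 active = B-score of the integrated calcium signal more than 4 SD below the library mean, with starting fluorescence not abnormally high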;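 also: negative B-score means reduced calcium response which marks RGS4 activation or potentiation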
#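 Assay system: Inducible-RGS4 HEK293 cells carrying M3 receptor | Schedule: Compound preincubation 20 min at room temperature before agonist | Signal: Kinetic calcium fluorescence imaging with Fluo4-AM dye, 2 µM | Read-out basis: B score from integrated fluorescence ratio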
# MrgX1 allo act: allosterically activates human MrgX1 receptor signaling | hit rate 0.63% among 310,000 | MrgX1-HEK293, Fluo-4 calcium flux, FDSS; hits give high values | AID 588675 | B-score at 10 µM | Q96LB2;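 active = plate-corrected calcium response at least 3 library SD above typical, normal starting fluorescence, not activating the receptor alone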;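 also: compound read alongside a low EC10 to EC30 dose of BAM8-22 agonist; peak minus trough fluorescence over baseline measured at the second addition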
# MrgX1 antagonist: blocks BAM8-22 activation of human MrgX1 receptor. MRGX1-HEK293 calcium flux, Fluo-4, BAM8-22 antagonism; hits give low values. hit rate 1.3% among 310,000. B-score at 10 µM. Q96LB2;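 active = calcium-response B-score plate-corrected more than 3 library SD below zero, starting fluorescence within 5 deviations, no agonist response on first addition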;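 also: peak minus trough fluorescence over baseline after final BAM8-22 challenge near maximal dose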
# Lipid drop inh: hepatic lipid droplet formation inhibition, confirmed | shares compounds with Lipid droplet | AID 463183 | hit rate 65% among 870 | AML12 mouse hepatocytes, BODIPY lipid droplet imaging; droplets induced with 100 µM oleic acid | inhibition, % at 5.2 µM;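 active = inhibition of lipid droplet metric at least 50%, with more than 300 cells in each of four replicates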;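 also: plate controls were DMSO with oleic acid for no effect and 5 µM Triacsin-C for full effect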
# AML12 cytotox: AML12 hepatocyte cytotoxicity (counter-screen); shares compounds with Lipid droplet; AML12 mouse hepatocytes, DAPI nuclear morphology cytotoxicity imaging; hits give high values; cells fed 100 µM oleate overnight; z-score at 5 µM; hit rate 3% among 870; in the data active = z-score above about 6.3;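 also: compound exposure lasted overnight at 37 °C before fixation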
# AML12 tox conf: AML12 hepatocyte cytotoxicity, confirmed; shares compounds with Lipid droplet; AML12 mouse hepatocyte viability, ATP luminescence; cells loaded with 100 µM oleic acid; cytotoxicity, % at 50 µM; 530 tested, under 10 active; AID 463219;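 active = cytotoxicity above 50% in each of four replicates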;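 also: compound exposure lasted overnight at 37 °C before the ATP read; 0% = DMSO-treated cells and 100% = wells with no cells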
# The depositor's hits bear a star; i = inactive; ? = inconclusive; / = no result given. Shown are actives, neighbours in structure and some others; about 3.8% of the full set was active somewhere.
SMILES,MrgX1 agonist,Lipid droplet,RGS4 block,RGS4 pot,MrgX1 allo act,MrgX1 antagonist,Lipid drop inh,AML12 cytotox,AML12 tox conf
N=c1c(S(=O)(=O)c2ccc(Cl)cc2)cc2c(=O)n3ccccc3nc2n1Cc1ccco1,i,-3,i,i,i,i,/,/,/
COc1ccc(OC)c(S(=O)(=O)N2CCC(C(=O)N3CCCC3)CC2)c1,i,-1,i,i,i,i,/,/,/
COc1cccc(Nc2nc(-c3ccccc3O)nc3ccccc23)c1,i,/,i,i,i,i,/,/,/
CCn1c(CC(=O)Nc2ccccc2)nnc1SCC(=O)Nc1nnc(C)s1,i,1,i,i,i,i,/,/,/
CCc1ccc(NS(=O)(=O)c2cc3c(cc2C)n(C)c(=O)c(=O)n3C)cc1,i,51*,i,i,i,i,93*,-0.7,5
CCc1nc(SCC(=O)N2CCCC2)c2c(=O)n(C)c(=O)n(C)c2n1,i,8,i,i,i,i,/,/,/
Cc1cc2c(cc1S(=O)(=O)Nc1c(C)cccc1C)n(C)c(=O)c(=O)n2C,i,71*,i,i,i,i,92*,-0.12,8
O=C(/C=C\Nc1ccccc1Br)c1ccc2c(c1)OCO2,i,-5,i,i,i,i,/,/,/
O=C(Cc1cccc2ccccc12)Nc1ccc(-c2cc3ccccc3oc2=O)cc1,i,72*,i,i,i,i,100*,0.57,13
COc1cc(SC)ccc1C(=O)OC(C)C(=O)Nc1ccc(NC(C)=O)cc1 (configuration not stated),i,59*,i,i,i,i,87*,-0.92,12
COc1ccc2nc(NC(=O)CCN3C(=S)NC(C)(C)CC3C)sc2c1 (configuration not stated),i,25,i,i,i,i,/,/,/
CCc1ccc(OCc2ccc(C(=O)O)o2)cc1,i,59*,i,i,i,i,16,-0.027,/
CC(C)CC(=O)NC(=S)Nc1ccc(NC(=O)c2ccco2)cc1,i,4,i,i,i,i,/,/,/
CCOc1ccc(CCNC(=O)CSc2cc(=O)n(C)c3cc(Cl)ccc23)cc1OCC,i,78*,i,i,i,i,78*,-0.28,-1
N#Cc1c(NC(=O)COC(=O)c2ccc(S(=O)(=O)N3CCCC3)cc2)sc2c1CCCCC2,i,-32,i,i,i,i,/,/,/
CCOC(=O)c1cc(-c2ccc(C)cc2)nc2nc(SC)[nH]c(=O)c12,i,104*,i,i,i,i,107*,-0.18,/
CC1CCCN(CCOCCOc2ccc(Cl)cc2Br)C1 (configuration not stated),i,/,i,i,i,i,/,/,/
CCNC(=S)N1CCc2cc(OC)c(OC)cc2C1COc1ccc(F)cc1 (configuration not stated),i,60*,i,i,i,i,97*,-0.0057,3
Cc1[nH]c2ccccc2c1/C=N/Nc1nc(Nc2ccc(F)cc2)nc(N2CCOCC2)n1,i,61*,i,i,i,i,?,108*,/
Cc1ccc(NC(=O)N2CCC(C(=O)c3ccc(F)cc3)CC2)cc1,i,83*,i,i,i,i,96*,0.052,5
CCOc1ccc(C(=O)NCCNC(=O)c2ccc(OCC)cc2)cc1,i,86*,i,i,i,i,96*,-0.41,18
O=C(CO/N=C1\CCCc2nonc21)Nc1ccc(Br)cc1,i,20,i,i,i,i,/,/,/
CCOc1ccc(CCNC(=O)CCc2nnc3ccc(N4CCCCC4)nn23)cc1OCC,i,86*,i,i,i,i,109*,0.41,10
O=C(Nc1ccc(OC(F)(F)F)cc1)Nc1cccnc1,i,-62,i,i,i,i,/,/,/
CCOC(=O)CSc1nnc(NC(=O)CN2CCCCC2)s1,i,-1,i,i,i,i,/,/,/
SMILES,MrgX1 agonist,Lipid droplet,RGS4 block,RGS4 pot,MrgX1 allo act,MrgX1 antagonist,Lipid drop inh,AML12 cytotox,AML12 tox conf
Cc1cc(C)c2nc(SCC(=O)N3CC(=O)Nc4ccccc43)c(C#N)cc2c1,i,163*,i,i,i,i,-307,22*,/
CC(NC(=O)c1ccco1)c1nc(-c2ccccc2Cl)no1 (configuration not stated),i,-8,i,i,i,i,/,/,/
COc1cc(C(C)=O)ccc1Oc1cc(NN2CCCCC2)c([N+](=O)[O-])cc1[N+](=O)[O-],i,-19,i,i,i,i,/,/,/
O=C(Oc1ccc(Oc2ccccc2)cc1)N1CCC(O)CC1,i,/,i,i,i,i,/,/,/
O=C1C(NS(=O)(=O)c2ccccc2)=C(N2CCN(c3ccc(F)cc3)CC2)C(=O)c2ccccc21,i,79*,i,i,i,i,81*,-1.4,17
Cc1ccc(S(=O)(=O)Nc2ccccc2F)cc1C(=O)NNC(=O)c1ccccc1O,i,/,i,i,i,i,/,/,/
O=C(c1ccco1)N1CCCN(Cc2nc(-c3cccs3)no2)CC1,i,-4,i,i,i,i,/,/,/
O=C(Oc1cccc(/C=N/Nc2nc(Nc3ccccc3)nc(N3CCOCC3)n2)c1)c1ccco1,i,120*,i,i,i,i,42,13*,/
FC(F)Oc1ccc(-c2csc(NNC3=NCCCCC3)n2)cc1,i,95*,i,i,i,i,115*,0.88,25
CN(C(=O)CSc1cc(C(=O)c2nccn2C)c2ccccc2n1)c1ccccc1,i,81*,i,i,i,i,-16,-0.019,/
Cn1nc(C(C)(C)C)cc1C(=O)NCc1ccc2c(c1)OCO2,i,-28,i,i,i,i,/,/,/
